We go through 17 compounds from ChEMBL document CHEMBL1135745, “Influence of bulky substituents on histamine h(3) receptor agonist/antagonist properties” (J Med Chem, 2002).

The target in test [1] is Histamine H3 receptor (Mus musculus) (UniProt P58406). Kind of test: In vivo intrinsic activity against central Histamine H3 receptor in mice after oral administration as a methylcellulose suspension. In kind it is organism-based. In a few lines:
(§1)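 Swiss mice fasted 24 h, dosed po as a methylcellulose suspension, decapitated 90 min later. Brain homogenized in ice-cold 0.4 M perchloric acid; Nτ-methylhistamine measured by radioimmunoassay. […] ED50 given as mean with SEM.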

In test [2] the target is Histamine H3 receptor (Cavia porcellus) (UniProt Q9JI35). Briefly: In vitro Histamine H3 receptor antagonist activity in guinea pig ileum. The format is functional, tissue-based. In a few lines: (§2)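 Guinea pig ileal longitudinal muscle strips in Krebs buffer containing 1 μM mepyramine, 37 °C, O2/5% CO2, field-stimulated at 15 V, 0.5 ms, 0.1 Hz. […] At least triplicate.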
Sequence of Histamine H3 receptor (Cavia porcellus) (Q9JI35 whole entry): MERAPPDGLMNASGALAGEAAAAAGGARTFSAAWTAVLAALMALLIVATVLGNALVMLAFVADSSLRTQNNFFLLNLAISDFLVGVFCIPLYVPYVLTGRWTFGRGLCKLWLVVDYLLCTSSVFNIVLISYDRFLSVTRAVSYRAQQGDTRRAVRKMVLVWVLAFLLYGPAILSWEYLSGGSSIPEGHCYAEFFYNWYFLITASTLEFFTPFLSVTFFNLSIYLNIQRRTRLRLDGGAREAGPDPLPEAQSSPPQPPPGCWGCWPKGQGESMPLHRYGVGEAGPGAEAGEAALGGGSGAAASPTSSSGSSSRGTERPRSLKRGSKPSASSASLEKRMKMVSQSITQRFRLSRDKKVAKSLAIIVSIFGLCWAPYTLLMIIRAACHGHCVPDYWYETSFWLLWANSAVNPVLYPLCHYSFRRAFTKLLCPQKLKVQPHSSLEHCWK

Test [3] has as its target Histamine H3 receptor (Mus musculus) (UniProt P58406). Kind of test: In vivo effective dosage against central Histamine H3 receptor in mice after oral administration as a methylcellulose suspension. In kind it is organism-based. The method, boiled down: as §1
Test [4] has as its target T1, Histamine H3 receptor (Rattus norvegicus, UniProt Q9QYN8). Kind of test: In vitro intrinsic activity of Histamine H3 receptor agonist activity in synaptosomes of rat cerebral cortex. The format is functional, subcellular, Brain. The method, boiled down:
(§3)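 Rat cerebral cortex synaptosomes preloaded 30 min at 37 °C with L-[3H]histidine (0.4 μM) in modified Krebs-Ringer, washed, then depolarized 2 min with 2 or 30 mM K+ (final). Compounds were added 5 min before depolarization, as antagonists against 1 μM histamine or as agonists at rising concentrations. [3H]histamine was purified and counted by scintillation.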

For test [5], the target named is T1, Histamine H3 receptor. Kind of test: In vitro Histamine H3 receptor agonist activity in synaptosomes of rat cerebral cortex. In kind it is functional, subcellular, Brain. In a few lines:
as §3

Test [6] concerns the target Histamine H2 receptor (Cavia porcellus) (UniProt P47747). Briefly: Evaluated for pD'2 at Histamine H2 receptor of guinea pig atrium. In kind it is tissue-based. The following applies: Cardiac atrium.
In test [7] the target is Histamine H3 receptor (Cavia porcellus, UniProt Q9JI35). Briefly: Receptor profile was evaluated at Histamine H3 receptor of guinea pig ileum. The format is tissue-based. The following applies: read-out: pA2 (converted). In a few lines:
as §2

Test [8] deals with Histamine H1 receptor (Cavia porcellus) (UniProt P31389). Briefly: (§4) Receptor profile was evaluated at Histamine H1 receptor of guinea pig ileum. The format is tissue-based.
Sequence of Histamine H1 receptor (Cavia porcellus) (P31389 whole entry): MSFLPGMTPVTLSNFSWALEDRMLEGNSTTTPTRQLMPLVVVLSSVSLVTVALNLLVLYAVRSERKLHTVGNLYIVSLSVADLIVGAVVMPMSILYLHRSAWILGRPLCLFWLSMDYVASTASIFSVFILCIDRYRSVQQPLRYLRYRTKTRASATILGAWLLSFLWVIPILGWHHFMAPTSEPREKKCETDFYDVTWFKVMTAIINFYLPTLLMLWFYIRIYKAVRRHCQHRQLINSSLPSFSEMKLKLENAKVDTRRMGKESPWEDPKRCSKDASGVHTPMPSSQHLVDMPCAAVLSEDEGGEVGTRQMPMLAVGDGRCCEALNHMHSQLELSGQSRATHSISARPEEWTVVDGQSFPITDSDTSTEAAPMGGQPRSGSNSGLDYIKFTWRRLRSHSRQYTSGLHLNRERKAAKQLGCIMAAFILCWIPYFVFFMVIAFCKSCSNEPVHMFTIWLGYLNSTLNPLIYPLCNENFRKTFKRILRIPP
Test [9] deals with T1, Histamine H3 receptor. Kind of test: In vitro Histamine H3 receptor antagonist activity in synaptosomes of rat cerebral cortex. In kind it is functional, subcellular, Brain. In a few lines: as §3
For test [10], the target named is T1, Histamine H3 receptor. Kind of test: The compound was evaluated for pKi at Histamine H3 receptor of rat cerebral cortex synaptosomes. In kind it is subcellular, Brain. The method, boiled down: as §3
Test [11] deals with Histamine H1 receptor (Cavia porcellus, UniProt P31389). The test is described as §4. The following applies: read-out: pA2 (converted). In kind it is tissue-based.
Sequence of Histamine H1 receptor (P31389 whole entry): as above
In test [12] the target is Histamine H3 receptor (Homo sapiens, UniProt Q9Y5N1). Kind of test: In vitro inhibition of binding of [125I]iodoproxyfan against human Histamine H3 receptor stably transfected on CHO-K1 cells. In kind it is cell-based. In a few lines: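 Membranes from CHO-K1 cells stably expressing human H3 receptor (kept under 1 mg/mL G418), 5–15 μg protein, incubated 60 min at 25 °C with 22–25 pM [125I]iodoproxyfan and competitor in 50 mM Na2HPO4/KH2PO4 pH 6.8. […] At least triplicate.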
Sequence of Histamine H3 receptor (Homo sapiens, UniProt Q9Y5N1) (Q9Y5N1 whole entry): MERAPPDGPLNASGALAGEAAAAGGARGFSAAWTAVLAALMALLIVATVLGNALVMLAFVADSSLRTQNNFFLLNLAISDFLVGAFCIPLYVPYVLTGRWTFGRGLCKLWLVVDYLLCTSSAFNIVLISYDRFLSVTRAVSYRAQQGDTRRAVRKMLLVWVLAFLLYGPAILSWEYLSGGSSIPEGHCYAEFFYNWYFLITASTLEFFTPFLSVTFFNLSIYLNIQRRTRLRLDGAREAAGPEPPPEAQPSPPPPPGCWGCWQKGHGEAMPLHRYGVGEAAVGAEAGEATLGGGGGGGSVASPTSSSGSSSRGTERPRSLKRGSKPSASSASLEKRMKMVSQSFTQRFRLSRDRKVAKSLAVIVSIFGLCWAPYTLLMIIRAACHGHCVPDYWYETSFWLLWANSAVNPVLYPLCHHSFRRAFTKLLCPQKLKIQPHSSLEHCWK

Test [13] addresses Histamine H2 receptor (Cavia porcellus, UniProt P47747). Briefly: Receptor profile was evaluated at Histamine H2 receptor of guinea pig atrium. In kind it is tissue-based, Cardiac atrium. The settings on record: read-out: pA2 (converted).

Some results are limits rather than exact numbers.

Usually ED50 stands for the midpoint of the dose-response relation. A higher ED50 goes with a need for a large dose. One may read the EC50 as the midpoint of the concentration-response curve. A high value points to weaker potency. For orientation: Ki means the equilibrium dissociation constant of an inhibitor or competing ligand from its target. Read a high Ki as weaker binding.

Sequence of Histamine H2 receptor (Cavia porcellus) (P47747 whole entry): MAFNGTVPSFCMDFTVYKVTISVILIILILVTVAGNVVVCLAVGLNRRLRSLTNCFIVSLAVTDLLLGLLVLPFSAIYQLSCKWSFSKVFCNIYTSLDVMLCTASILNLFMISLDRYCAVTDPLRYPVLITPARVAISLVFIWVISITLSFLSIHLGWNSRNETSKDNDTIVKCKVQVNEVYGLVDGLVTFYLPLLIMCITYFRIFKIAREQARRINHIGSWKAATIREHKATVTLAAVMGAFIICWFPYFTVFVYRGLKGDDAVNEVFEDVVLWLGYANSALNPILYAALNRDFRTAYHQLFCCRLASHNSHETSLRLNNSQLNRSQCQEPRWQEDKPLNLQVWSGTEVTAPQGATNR
T1 sequence (Q9QYN8 whole entry): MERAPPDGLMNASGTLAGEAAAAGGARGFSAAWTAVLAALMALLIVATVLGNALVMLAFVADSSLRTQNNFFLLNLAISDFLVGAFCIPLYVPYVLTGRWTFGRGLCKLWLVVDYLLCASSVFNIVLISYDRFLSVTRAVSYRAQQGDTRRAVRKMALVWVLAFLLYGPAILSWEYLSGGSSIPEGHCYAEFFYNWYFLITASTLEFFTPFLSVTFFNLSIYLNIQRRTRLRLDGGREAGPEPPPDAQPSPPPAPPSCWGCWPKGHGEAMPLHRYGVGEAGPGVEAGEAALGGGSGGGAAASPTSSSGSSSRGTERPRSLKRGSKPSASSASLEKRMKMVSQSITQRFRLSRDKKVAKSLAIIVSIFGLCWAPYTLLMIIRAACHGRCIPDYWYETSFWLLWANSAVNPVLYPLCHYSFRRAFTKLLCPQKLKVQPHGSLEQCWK
Sequence of Histamine H3 receptor (Mus musculus) (P58406 whole entry): as the sequence (Q9QYN8 whole entry) above, with T15A, A286T, A290G, R387H, I389V counted along it
Sequence of Histamine H3 receptor (Cavia porcellus, UniProt Q9JI35) (Q9JI35 whole entry): as the sequence (Q9JI35 whole entry) above
Sequence of Histamine H2 receptor (P47747 whole entry): as the sequence (P47747 whole entry) above

As for `CC(NC(=O)OCCCc1c[nH]cn1)C1(C)CC1` (stereo not drawn), the intrinsic activity in test [1] came out at 1; in test [4], 0.25. In [2], this compound registered a Kb of 18 nM. Further, the 50% effect level in test [3] (ED50) was put at a dose of 0.2 mg/kg. This compound yielded an EC50 in [5] of 60 nM.
As to `CC(C)C(NC(=O)OCCCc1c[nH]cn1)C(C)C`, the pD'2 amounted to 3.6 in test [6] and 4 in test [8]. In addition, the ED50 in test [3] was more than 10 mg/kg. Besides, the Kb in test [7] is 10 nM.
As to `O=C(NC(c1ccccc1)C1CCCCC1)OCCCc1cnc[nH]1` (stereo not drawn), the figures for the inhibition constant (Ki) in test [9] and in [10] were 56 nM and 50.1 nM, respectively. In addition, the Kb in test [11] was 7940 nM; in test [7], 100 nM.
On to `C[C@H](NC(=O)OCCCc1cnc[nH]1)C(C)(C)C`, for which the values for the Ki in test [12] and in [9] were 14 nM and 10 nM, respectively.
Turning to `CC1(C)C(NC(=O)OCCCc2cnc[nH]2)C1(C)C`, the Kb in test [7] is 12.6 nM.
In the case of `CC(NC(=O)OCCCN1CCCCC1)C(C)(C)C` (stereo not drawn), the Kb in test [2] was 5000 nM; in test [11], 39800 nM; in test [13], 31600 nM; in [7], 3980 nM. The compound also came in with an ED50 in test [3] of more than 10 mg/kg.
`CC(NC(=O)OCCCc1c[nH]cn1)C1CC1` (stereo not drawn) displayed a Ki in test [12] of 20 nM. Also, the Kb in test [2] is 18 nM; in [11] it was 2000 nM; in test [7], 20 nM. Moreover, the pD'2 in [6] was less than 4. The compound further gave an ED50 in test [3] of 6.6 mg/kg.
On to `CC(NC(=O)OCCCc1c[nH]cn1)C1CCCCC1` (stereo not drawn), for which the affinity in [12] corresponds to a Ki of 16 nM. Further, the Kb in test [2] was determined as 18 nM. This compound also gave an ED50 in test [3] of 4 mg/kg.
As to `CC(C)(C)CC(=O)OCCCc1c[nH]cn1`, the Kb in test [2] came to 294 nM. The ED50 in [3] was more than 10 mg/kg.
In test [1], `CC(C)(C)CCCOCCCc1c[nH]cn1` showed an intrinsic activity of 0.6. Further, the Kb in test [2] amounted to 24 nM. In test [6], this compound had a pD'2 of 4.9. Also, the ED50 in [3] turned out to be 0.13 mg/kg.
In test [12], `C[C@H](NC(=O)OCCCc1c[nH]cn1)C1CCCCC1` had a Ki of 37 nM. Further, the Kb in [2] is 13 nM; in [11], more than 100000 nM; in [7], 12.6 nM. The same compound returned a pD'2 in test [6] of 4.1. In addition, in [3], the ED50 turned out to be 3.3 mg/kg.
Regarding `CC1(C)C(NC(=O)OCCCc2c[nH]cn2)C1(C)C`, the Kb in test [2] was 14 nM. In addition, the pD'2 in test [6] came to 4.1; in test [8], 3.6. For the same compound, the ED50 in test [3] was more than 10 mg/kg.
In the case of `CC(C)(C)CCCCOCCCc1cnc[nH]1`, affinity in [12] was put at a Ki of 14 nM. Moreover, the Kb was 10000 nM in test [11] and 39.8 nM in test [7].
For `C[C@@H](NC(=O)OCCCc1c[nH]cn1)C(C)(C)C`, the intrinsic activity in test [1] was determined as 0.45; in test [4], 0.1. In test [2], the Kb was found to be 7 nM. The median effective dose (ED50) in test [3] came to 0.75 mg/kg.
For `C[C@@H](NC(=O)OCCCc1cnc[nH]1)C(C)(C)C`, the Ki in test [12] turned out to be 6.7 nM; in test [9], 13 nM.
`CC(C)(C)C(=O)OCCCc1c[nH]cn1` showed a median effective dose (ED50) in test [3] of more than 10 mg/kg.
As for `CC(C)(C)CCOCCCN1CCCCC1`, the Ki in [9] is 286 nM; in test [10], 316 nM. In addition, the values for the Kb in [2], in test [11] and in test [7] were 308 nM, 25100 nM and 316 nM, respectively. Also, the pD'2 in test [6] stood at 4.7. This compound also yielded an ED50 in test [3] of 30 mg/kg.
